# PMI act hi M6P: PMI (human) activation, high substrate; coupled PMI enzyme assay, resazurin fluorescence, 20 min; hits give high values; 1 = untreated enzyme, 0 = substrate-free blank; activation factor at 20 µM; 190,000 tested, 0.34% active;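 active means activation factor of 2 or more at 20 µM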
# Target sequence (P34949 whole entry, looked up): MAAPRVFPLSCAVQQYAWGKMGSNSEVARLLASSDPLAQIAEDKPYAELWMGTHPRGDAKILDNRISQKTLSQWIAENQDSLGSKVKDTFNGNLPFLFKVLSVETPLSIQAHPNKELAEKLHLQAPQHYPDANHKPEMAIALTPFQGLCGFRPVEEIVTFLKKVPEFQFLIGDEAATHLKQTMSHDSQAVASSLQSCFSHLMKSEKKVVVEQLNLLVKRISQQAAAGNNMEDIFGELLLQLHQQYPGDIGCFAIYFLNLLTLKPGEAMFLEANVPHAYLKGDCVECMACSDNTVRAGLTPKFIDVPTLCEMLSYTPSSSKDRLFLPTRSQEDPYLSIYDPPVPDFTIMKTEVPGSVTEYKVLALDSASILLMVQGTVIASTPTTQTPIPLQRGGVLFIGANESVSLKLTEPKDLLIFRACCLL
#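 Material: human phosphomannose isomerase with PGI, G6PDH, diaphorase coupling enzymes; amount: PMI at 15 ng/mL final; also added: Mannose-6-phosphate 1.0 mM (near-saturating) plus 0.22 mM NADP+; incubation: enzyme reaction with compound 20 min at room temperature; signal: resorufin fluorescence (Ex 544/Em 590 nm) from resazurin via diaphorase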
# WT yeast gro inh: growth inhibition of WT yeast, mitochondrial fusion screen. AID 1362. 190,000 tested, 2.1% active. inhibition, % at 10 µM. mitochondrial fusion phenotypic screen, WT strain; in the data active means inhibition above about 58%; tested in S. cerevisiae
# Rad51 HR inh: Rad51 (human) homologous recombination inhibition; Q06609; inhibition, % at 10 µM; hRad51 DNA strand exchange, fluorescence dequenching; AID 1385; 200,000 tested, 0.085% active;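 active means inhibition above 40% at the single screening dose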;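 further: 0% = DMSO control wells and 100% = blanks with heterologous ssDNA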
#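 System: human Rad51 nucleoprotein filaments preassembled on unlabelled ssDNA. Reagent: labelled 47-mer dsDNA for strand exchange. Schedule: 30-min compound preincubation and 15-min exchange, both room temperature. Measured by: FRET fluorescence dequenching, excitation 485 nm, emission 520 nm. Read-out: Fluorescence-based percent inhibition, control- and blank-normalised. Benchmarks: plate controls and plate blanks.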
# Lmaj promast: reduces viability of Leishmania major promastigotes. resazurin fluorescence viability. inhibition, % at 10 µM. 200,000 tested, 9% active; in the data active means inhibition above about 50%;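 further: promastigotes grown with compound for 44 hours at 28 °C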
# Calpain2 inh: inhibitors of pig calpain II; purified calpain II, fluorogenic peptide substrate, 30 min; inhibition, % at 16 µM; 220,000 tested, 0.37% active;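 active means inhibition above about 50%, limit read from the data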
# PMI activator: increases human mannose-6-phosphate isomerase activity. purified human PMI, coupled resazurin fluorescence, 20 min; hits give high values; 1 = vehicle control, 0 substrate-free wells. activation factor at 20 µM. 190,000 tested, 0.005% active. AID 1214;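 active means activation factor of 2 or more at 20 µM, relative to plate controls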
# Active calls of the source: *; i = inactive; nt = not tested or not shown. Sampled rows, rich in hits. Any-hit rate of the full collection: about 9.8%.
SMILES,PMI act hi M6P,WT yeast gro inh,Rad51 HR inh,Lmaj promast,Calpain2 inh,PMI activator
O=C(COc1ccccc1N1C(=O)C2C3C=CC(C3)C2C1=O)c1ccccc1 (centres undefined),nt,nt,0.7,nt,-1.3,nt
Cc1cc(O)ccc1NC(=O)CCN1C(=O)c2ccc([N+](=O)[O-])cc2C1=O,0.8,-6.8,-3.2,70.0*,-10.0,0.9
O=C(Nc1cccc(F)c1)c1cccnc1NCCc1ccccc1,0.9,36.3,-0.9,25.1,4.2,0.8
COc1ccc(OC)c(S(=O)(=O)N(C)CC(=O)Nc2cc(Cl)ccc2OC)c1,1,1.5,-2.1,99.6*,5.1,1.1
COc1ccccc1NC(c1cccnc1)c1ccc2cccnc2c1O (centres undefined),0.5,-8.6,-7.1,3.5,11.7,0.5
Cc1ccc(N/N=C/c2cccnc2)cc1,1.8,34.6,8.3,75.7*,-10.2,1.5
NCCc1nnc(SCC(=O)c2ccc(Cl)cc2)o1,nt,nt,nt,nt,-10.0,nt
Cc1ccc(NC(=O)N2CCN(C/C=C/c3ccccc3)CC2)cc1,0.9,-0.7,-7.0,20.5,23.8,0.8
COc1ccc(C(c2nnnn2C2CCCCC2)N2CCN(c3ccccc3)CC2)cc1 (centres undefined),1,nt,nt,84.0*,nt,0.9
COc1cccc(CSc2nc3cc4c(cc3cc2C)OCCO4)c1,0.9,28.2,2.9,57.2*,18.1,0.9
Cc1nccc2[nH]c(=O)c(C(=O)NC3CCCCC3C)cc12 (centres undefined),0.9,2.3,1.0,99.0*,-46.2,0.9
CCOC(=O)c1nc(-c2ccc(OC)c(OC)c2)no1,0.9,4.2,nt,-6.4,-20.5,1
CCOC(=O)c1c(NC(C)=O)sc2c(OCCN(CC)CC)c(Br)ccc12,0.8,31.7,17.4,99.8*,-138.0,0.8
COc1ccc(C2=NOC(Cn3c(Cc4ccc(Cl)cc4)nc4c3c(=O)n(C)c(=O)n4C)C2)cc1 (centres undefined),0.9,37.1,-3.1,63.9*,-169.4,0.9
CCNC(=S)Nc1cccc(S(=O)(=O)Nc2ccccc2OC)c1,nt,nt,nt,nt,16.5,nt
O=C(COc1ccccc1)N(Cc1ccco1)c1ccc(O)cc1,1,8.3,1.1,-5.7,8.8,1
COc1ccc(Cl)cc1NC(=S)NCCSc1ccc(C)cc1,1,78.0*,2.9,0.2,2.9,1
COc1ccccc1NS(=O)(=O)c1cc(NC(=O)CCC2CCCC2)ccc1N1CCOCC1,0.8,1.6,5.6,98.6*,-7.3,1
CCOC(=O)c1c(C)oc2ccc(NS(=O)(=O)c3ccc4c5c(cccc35)C(=O)N4)cc12,0.8,1.6,0.4,91.0*,-86.4,0.9
N#Cc1c(-n2cccc2C=O)sc2c1CCCC2,1,11.7,-2.2,52.3*,26.4,1
CCCCNC(=O)Cn1nc([N+](=O)[O-])c([N+](=O)[O-])c1C,1,-10.6,6.3,79.2*,-1.9,1.1
Cc1[nH]n(-c2ccccc2)c(=O)c1C(C[N+](=O)[O-])c1ccc(Br)cc1 (centres undefined),0.7,27.5,4.3,100.3*,-4.5,0.7
S=C1NC2(CCCCCC2)N=C1c1ccccc1,1,23.4,3.5,9.8,0.9,1
Cc1ccccc1CN(C)CC(=O)Nc1cccc(S(=O)(=O)N(C)c2ccccc2)c1,0.9,15.6,15.5,71.0*,7.3,0.9
O=c1cc(N2CCCCC2)c(-c2ccccc2)nn1Cc1ccccc1,0.9,75.8*,-6.4,12.8,15.2,1
SMILES,PMI act hi M6P,WT yeast gro inh,Rad51 HR inh,Lmaj promast,Calpain2 inh,PMI activator
Cc1ccc2nc(N/N=C\c3ccc([N+](=O)[O-])o3)nc(-c3ccccc3)c2c1,1,67.7,nt,97.7*,i,0.9
COc1ccc(Nc2nc(N)nc(CN3CCc4ccccc4C3)n2)cc1,0.8,17.9,-0.5,7.2,30.8,1
CCN(CC)S(=O)(=O)c1ccc(NC(=O)COC(=O)CCc2cc(OC)c(OC)c(OC)c2)cc1,1,-0.1,8.5,-4.2,3.1,0.9
CC(=O)NCCC(=O)Nc1cccc(S(=O)(=O)N(C)c2ccccc2)c1,1,13.7,-2.6,-2.2,-4.5,1
OCC1CCCN(Cc2cn(Cc3ccccc3)nc2-c2cc3ccccc3o2)C1 (centres undefined),1,1.7,1.3,49.9,-7.5,1
CCOC(=O)n1c(O)c(N=NC(N)=S)c2cc(C)ccc21,nt,nt,nt,nt,-8.0,nt
O=C(CSc1nc2ccccc2c(=O)n1-c1ccc(F)cc1)Nc1ccc2c(c1)CCC2,1,14.0,6.1,80.6*,-20.2,0.9
